# Measured values published in ChEMBL document CHEMBL4513216, “Probing the Open Global Health Chemical Diversity Library for Multistage-Active Starting Points for Next-Generation Antimalarials” (ACS Infect Dis, 2020).
# Assay: Toxicity liver stage against HepG2, at 10uM
# Format: cell-based
# Parameters: test concentration 10 uM, cell line HepG2-A16-CD81EGFP
# Conditions: human, HepG2-A16-CD81EGFP cells; read-out: INHIBITION
# Procedure, shortened: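 Uninfected HepG2-A16-CD81EGFP cells, 3 × 10^3 per well, 1536-well, plated on prespotted compound at 10 μM final, parasite-free screening media added to match infected plates; puromycin 10 μM positive, DMSO 0.5% negative; run in parallel with 48 h PbLuc assay at 37 °C, 5% CO2; viability by CellTiter-Glo luminescence, normalized to controls.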
row,Compound,cytotoxicity at 10 µM [%]
1,Cc1cc(C)nc(-n2nc(C)c3c2NC(=O)CSC3c2cnn(C)c2)n1 (centres undefined),-36.5
2,Cc1cc(C(=O)N2CCN(c3nc4c(C(C)C)cccc4s3)CC2)no1,16.7
3,CCOc1ccccc1C(=O)NCCC(O)c1ccoc1 (centres undefined),-16.4
4,CC(=O)N1CC2(CCN(C(=O)C3CC3)CC2)c2cc(C)ccc21,9.94
5,O=C1CSC(c2ccc(O)cc2)c2sccc2N1 (centres undefined),5.31
6,O=c1[nH]c2nc(NCC3CCCO3)ncc2c(=O)n1-c1ccc(F)cc1 (centres undefined),-5.89
7,CNC(=O)c1sccc1N(C)S(=O)(=O)c1ccc(Cl)cc1,14.7
8,COc1ccc(-c2nc(C)cc(SCC(N)=O)n2)cc1,5.64
9,Cc1ccc(C(=O)Cc2c(Cl)nc3n(C)c(=O)n(C)c(=O)n23)cc1,-3.96
10,CCN(CC)c1nc(Nc2cccc(C(C)O)c2)nc2ccccc12 (centres undefined),37.6
11,CCCNc1cc(-c2c[nH]nc2C2CCN(C(=O)C3CCC3)C2)ccn1 (centres undefined),82
12,CN(C)c1cc(C2CCCN(S(=O)(=O)c3cn[nH]c3)C2)ccn1 (centres undefined),-0.24
13,Cc1ccsc1CN1CCc2c(nc(N3CCCCC3C)[nH]c2=O)C1 (centres undefined),-3.42
14,Cn1cc(C(=O)N2CCCC(Cc3cccc4ncccc34)C2)cn1 (centres undefined),4.88
15,CCNC(=O)Nc1ccc(N2CCC(OC)CC2)c(C(F)(F)F)c1,20.4
16,CCc1cc(N2CCC(Nc3ccc(Cl)cn3)CC2)ncn1,49.1
17,COc1ccc2c(c1)CCCN2C(=O)c1cccc(N(C)C)c1,62.8
18,CCSc1cccc(NCc2cccnc2)c1,0.14
19,COc1c(C2CCCN2CC(=O)N(C)Cc2ccco2)c(C)nn1C (centres undefined),-3.13
20,CNC(=O)c1cccnc1NCc1ccc(Cn2ccnc2)cc1,90.3
21,CC(C)c1ccc(OCCNC(=O)c2ccoc2)cc1,-1.92
22,Cc1ncsc1C(=O)OCC1CCN(c2ccccc2)C1 (centres undefined),27.5

row,Compound,cytotoxicity at 10 µM [%]
1,Cc1ccc(NCc2ccc(C#N)cc2)c(CN(C)C)c1,-3.07
2,Fc1cc(CN2CCOC3(CCOCC3)C2)ccc1OC(F)F,-11.9
3,O=C(NC1CC1)C1CCN(c2cccc(C(F)(F)F)n2)CC1,5.17
4,CC1CCN(C(=O)C2CCCN(C(=O)Nc3ccccn3)C2)CC1 (centres undefined),-2.98
5,COCc1nc2cc(NCc3ccc(CO)o3)ccc2o1,-16.2
6,Cc1cc(S(=O)(=O)N2CCCN3CCCC3C2)ccc1F (centres undefined),17
7,CCCNC(=O)CNc1ccc2c(c1)N(C(=O)OC(C)(C)C)CCC2,13
8,CC(C)CN1CCC(NC(=O)c2ccc(Cl)cc2Cl)CC1,-8.33
9,CCC(CNC(=O)NC1CCN(C)CC1)Oc1ccccc1Cl (centres undefined),5.47
10,COCC1CN(c2ccc3c(Cl)ccnc3c2F)CCO1 (centres undefined),25
11,Cc1cc(S(=O)(=O)Nc2onc(C)c2C)sc1C,5.54
12,CN(Cc1ccccn1)C(CO)c1cccc(Br)c1 (centres undefined),-6.12
13,O=C(Cn1cnc2ccccc2c1=O)Nc1cc(C2CC2)n[nH]1,49.4
14,O=C(CCCn1ccnc1)NC1CCCN(c2ccccc2Cl)C1 (centres undefined),4.86
15,N#Cc1ccc(CN(CC(N)=O)C2CCCC2)c(Br)c1,30.1
16,Cc1nc(CN2CCCC(Nc3ncnc4ccccc34)C2)no1 (centres undefined),50
17,CN(Cc1ccc(Cl)s1)C(=O)CN(C)C1CCCc2ccccc21 (centres undefined),21.4
18,Cc1ccc(C)c(OCC(O)CN(C)CC(=O)Nc2cc(C)on2)c1 (centres undefined),-14.4
19,Cc1nc(C(=O)NC2CCN(CCOc3ccc(Br)cc3)CC2)cs1,13
20,N#Cc1c(Cl)nsc1NCC1(c2ccccc2)CCC1,26.7
21,COc1ccc(-c2nc(CN3CC(n4cc(C)cn4)C3)no2)cc1,-14.9
22,COCC1CN(c2ncccn2)Cc2cnn(CC3CC3)c21 (centres undefined),6.68

row,Compound,cytotoxicity at 10 µM [%]
1,COCC(=O)N1CCC2(COCc3cnc(N4CCOCC4)nc32)C1 (centres undefined),-65
2,O=C(c1ccco1)N1CCO[C@@H]2CN(c3ccccc3)CC[C@@H]2C1,-67.7
3,COc1ccc2[nH]cc(-c3ccnc(NC4CCCC4)n3)c2c1,-6.33
4,c1cc(-c2c[nH]nc2C2CCCCC2)nc(N2CCCCCC2)n1,8.07
5,O=c1[nH]c(NCc2cccc(OC(F)F)c2)nc2c1CCNC2,2.47
6,OC1(CN2CCC(Oc3cccc(C(F)(F)F)c3)CC2)CCNC1 (centres undefined),1.05
7,c1ccc(-c2cnn3cc(CN4CCC5(CCO5)CC4)cnc23)cc1,1.64
8,CCc1cc(N2CCC(n3cc(C(=O)NC4CC4)nn3)CC2)ncn1,27.7
9,CC1(c2ccccc2)CCCN(Cc2cncn2C2CCCC2)C1 (centres undefined),16.3
10,Clc1ccccc1-c1cc(CNc2ncnc3c2CCNCC3)no1,24.6
11,CCO[C@H]1C[C@@H](O)C12CCN(C(=O)CC(F)(F)F)CC2,-6.36
12,CC(C)CN1CCCC1c1ccc(C(=O)Nc2cccnc2)s1 (centres undefined),-6.79
13,Cc1cc(CN2CCCC2)cc(Oc2nc(C)cnc2C)c1,-2.54
14,C(=C\c1ccc(CN2CCCC2)cn1)/c1ccccc1,9.81
15,O=C(NCc1nc(NC2CCCC2)c2cc(Cl)ccc2n1)c1ccoc1,-2.99
16,COc1ccccc1CCN1CCCC(CN(C)Cc2c[nH]c(C)n2)C1 (centres undefined),6.74
17,N[C@@H]1c2ccccc2C2(CCN(c3ncccc3C(F)(F)F)CC2)[C@H]1O,0.106
18,COc1ccc(-c2noc(-c3ccc(N4CCC[C@H]4CO)nc3)n2)cc1,11.1
19,CN(C)c1ccc(-c2cc(C(=O)O)cc(S(=O)(=O)NC3CC3)c2)cc1,16.5
20,COc1ccccc1CCN[C@@H]1c2ccccc2C2(CCNCC2)[C@H]1O,5.79
21,O=C(NC1CC1)c1ccnc(N2CCOC(c3ccc(Cl)c(Cl)c3)C2)c1 (centres undefined),14
22,O=C(O)c1cccnc1CN(Cc1ccsc1)C1CC1,3.7

row,Compound,cytotoxicity at 10 µM [%]
1,CCc1[nH]c2c(CNc3nc(C)cc(NC)n3)cc(C)cc2c1C,-22.4
2,CC(Nc1ncnc2c1CCNC2)c1ccc2c(c1)CCCC2 (centres undefined),42
3,CNc1nc(C(=O)N2CCN(c3ccc(Cl)c(Cl)c3)CC2)cs1,13.9
4,O=C1O[C@@H]2CN(c3ncccn3)C[C@@H]2N1CCCc1ccc(F)cc1,-0.74
5,CC(C)N1CC(NC(=O)c2ccc(Cl)s2)CC1=O (centres undefined),-8.51
6,Cc1cc(NC(=O)c2ccc(CN3CC[C@H](O)C3)cc2)ccc1F,4.5
7,CCOC(=O)N1CCN(c2nc(CCN)nc3sc(C)c(C)c23)CC1,-43.4
8,Clc1ccc2nc(N3CCC(NCCCC4CCOC4)CC3)sc2c1 (centres undefined),4.1
9,O=C(c1ncoc1C1CC1)N1CCCN(CCCc2ccccc2)CC1,-2.78
10,Cc1cc(O)ccc1-c1cc(-c2cnn(C)c2C2CC2)c(C#N)c(N)n1,40.2
11,Fc1ccccc1OC1CCN(CCn2cc3ccccc3n2)CC1,9.25
12,CSc1nccc(N2CCC3(CCCN(CCc4ccccc4)C3)C2)n1 (centres undefined),16.2
13,OCC1(CC2CCCCO2)CCN(c2cnc3ccccc3n2)CC1 (centres undefined),21.1
14,COCCN(C)C[C@@H]1CN(C(=O)c2c(F)ccc(OC)c2F)C[C@@H]1CO,0.45
15,Oc1ccc(N2CCC(Cc3ccccc3)CC2)nn1,45.4
16,CCC(Nc1nccc(C2CCCC2)n1)c1ccncc1 (centres undefined),-63.8
17,COc1cccc(-c2noc3c2CN(c2ncnc4c2CCC4)CC3)c1,51
18,COc1cccc(-c2noc(C3CCN(Cc4cn(C)nc4C)C3)n2)c1 (centres undefined),11.4
19,COc1ccc(-c2noc(CN3CC(n4cc(C)cn4)C3)n2)cc1,-5.97
20,O=C1NCCN1C1CCN(Cc2nc(-c3ccsc3)no2)CC1,44.8
21,COc1ccc(OCCN2CCC(N3CCNC3=O)CC2)cc1,29.5
22,Cc1cc(C(=O)N2CCc3nnc(N)cc3C2)c(C)n1-c1ccccc1,0.591

row,Compound,cytotoxicity at 10 µM [%]
1,CN(Cc1ncc(C(C)(C)C)o1)CC1CCCN1c1cccnn1 (centres undefined),-5.52
2,c1ccc(OCCCN2CCN(c3ccc4nncn4n3)CC2)cc1,-0.421
3,CCOc1ncccc1NC(=O)N1CCN(c2cccc(C)c2C)CC1,81.2
4,Cn1cc(NS(=O)(=O)c2ccc(OC(F)(F)F)cc2)ccc1=O,33.4
5,CC(C)c1n[nH]c(C(=O)Nc2ccnn2C(C)C)c1Br,13.8
6,NC1CCc2nc(-c3ccncc3)nc(Nc3cccc(F)c3)c2C1 (centres undefined),26.4
7,Cc1noc(C)c1CN1CCn2cc(CNc3ccccn3)nc2C1,-1.38
8,Cc1noc(C)c1CN1C[C@@H]2CC(F)(F)C[C@@H]2C1,-2.58
9,CCN1C[C@H]2[C@@H](C1)N(c1ncc(F)cn1)CC[C@H]2OC,3.5
10,O=C(Nc1ccccc1)c1ccc2c(c1)C1(CCCCC1)CN2,-31.5
11,FC1(F)CCN(Cc2ccccn2)CC12CCN(c1cccnc1)C2 (centres undefined),25.5
12,COc1cccc(CN(Cc2ccco2)Cc2[nH]cnc2C)c1,3.77
13,Cc1noc(C)c1CN1CCc2ncnc(-c3ccncc3)c2CC1,-87
14,Cn1ncc2c1CCCC2NCc1cccc(C(F)(F)F)c1 (centres undefined),-8.25
15,CCN1C[C@@H]2[C@@H](OC)CCN(C(=O)c3cc(C)nn3CC)[C@@H]2C1,-118
16,CNC(=O)c1cc2c(nc1NCC(C)C)CCN(c1ncccn1)CC2,-157
17,CN1C(=O)C2(CCN(CC3CCC3)C2)c2ccccc21 (centres undefined),-71.3
18,c1cc(CO[C@H]2CC[C@H]3[C@H]2OCCN3Cc2nccs2)ccn1,-109
19,O=C([C@H]1C[C@@H]2CCN(c3cccc(F)c3)C[C@H]2O1)N1CCCC1,1.99
20,O=C(CC1CC1)NC[C@]12COC[C@H]1CN(c1ncccn1)C2,-142
21,O=C(c1ccco1)N1CCO[C@@H]2CN(CC3CC3)CC[C@@H]2C1,-67.9
